According to ChEMBL document CHEMBL1155918, “Oxadiazole-carbonylaminothioureas as SIRT1 and SIRT2 inhibitors” (J Med Chem, 2008):

Assays:
[1] = molecular target: T1, NAD-dependent protein deacetylase sirtuin-2 (Homo sapiens) (UniProt Q8IXJ6); assay: Inhibition of human SIRT2 at 200 uM
T1 sequence (whole entry): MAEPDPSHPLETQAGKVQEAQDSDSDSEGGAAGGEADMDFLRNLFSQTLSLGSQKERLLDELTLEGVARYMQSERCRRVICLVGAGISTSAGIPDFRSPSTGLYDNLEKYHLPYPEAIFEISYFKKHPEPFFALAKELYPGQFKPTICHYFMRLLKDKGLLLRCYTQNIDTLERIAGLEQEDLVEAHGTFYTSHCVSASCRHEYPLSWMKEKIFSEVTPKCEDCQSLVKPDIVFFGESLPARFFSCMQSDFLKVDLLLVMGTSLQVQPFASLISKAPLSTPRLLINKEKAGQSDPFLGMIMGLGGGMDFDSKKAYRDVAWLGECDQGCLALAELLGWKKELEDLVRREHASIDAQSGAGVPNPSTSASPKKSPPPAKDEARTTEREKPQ
Outline: (§1)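 Single-concentration screen at 200 µM compound in the NAD⁺-based assay, with radiolabeled nicotinamide release read by thin layer chromatography. Result is % inhibition ± standard deviation (n = 2-3).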

[2] = molecular target: T2, NAD-dependent protein deacetylase sirtuin-1 (Homo sapiens) (UniProt Q96EB6); assay: Inhibition of human SIRT1 at 200 uM; outline: as §1
T2 sequence (whole entry): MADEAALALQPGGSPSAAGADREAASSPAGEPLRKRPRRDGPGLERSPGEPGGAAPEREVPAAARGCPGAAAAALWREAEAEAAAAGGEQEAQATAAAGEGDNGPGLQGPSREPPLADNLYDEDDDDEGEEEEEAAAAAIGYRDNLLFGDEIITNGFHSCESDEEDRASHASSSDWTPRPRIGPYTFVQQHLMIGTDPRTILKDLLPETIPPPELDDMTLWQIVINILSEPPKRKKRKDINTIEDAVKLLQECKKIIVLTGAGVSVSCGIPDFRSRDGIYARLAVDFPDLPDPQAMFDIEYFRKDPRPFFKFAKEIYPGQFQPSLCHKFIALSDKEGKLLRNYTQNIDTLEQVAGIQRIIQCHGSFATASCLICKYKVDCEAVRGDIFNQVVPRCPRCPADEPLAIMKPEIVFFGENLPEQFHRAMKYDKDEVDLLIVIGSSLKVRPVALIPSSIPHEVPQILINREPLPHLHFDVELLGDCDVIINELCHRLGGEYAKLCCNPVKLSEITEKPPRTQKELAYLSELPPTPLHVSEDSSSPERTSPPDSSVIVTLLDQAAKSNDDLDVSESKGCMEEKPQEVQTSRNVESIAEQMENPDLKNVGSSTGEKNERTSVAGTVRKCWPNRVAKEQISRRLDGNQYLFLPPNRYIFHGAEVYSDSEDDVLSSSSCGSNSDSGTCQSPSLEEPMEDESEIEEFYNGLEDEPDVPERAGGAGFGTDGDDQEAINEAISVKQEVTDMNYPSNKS

[3] = molecular target: T3, NAD-dependent protein deacetylase sirtuin-1 (Homo sapiens, UniProt Q96EB6); assay: Inhibition of human SIRT1 assessed as nicotinamide releasing by microplate filtration assay
T3 sequence (Q96EB6 whole entry): T2 sequence (whole entry)

[4] = molecular target: T4, NAD-dependent protein deacetylase sirtuin-2 (Homo sapiens, UniProt Q8IXJ6); assay: Inhibition of human SIRT2 assessed as nicotinamide releasing by microplate filtration assay
T4 sequence (Q8IXJ6 whole entry): T1 sequence (whole entry)

Compound	inhibition [1]	inhibition [2]	IC50 [3]	IC50 [4]
CC(C)(C)c1ccc(-c2noc(C(=O)NCC(=O)Nc3cccc(C(F)(F)F)c3)n2)cc1	18%	20%		
CC(C)(C)c1ccc(-c2noc(C(=O)NNC(=S)Nc3cccc(C(F)(F)F)c3)n2)cc1	87%	59%	192 µM	57 µM
O=C(NNC(=S)Nc1ccc(C(F)(F)F)cc1)c1nc(-c2cccnc2)no1	-4%	4%		
O=C(NNC(=S)Nc1ccc(C(F)(F)F)cc1)c1nc(-c2cccc3ccccc23)no1	71%	54%	318 µM	74 µM
CCCCNC(=O)NNC(=O)c1nc(-c2ccc(C(C)(C)C)cc2)no1	7%	22%		
CC(C)(C)OC(=O)Nc1cccc(-c2noc(C(=O)NNC(=S)Nc3ccc(C(F)(F)F)cc3)n2)c1	71%	69%	168 µM	129 µM
CC(C)(C)c1ccc(-c2noc(C(=O)NNC(=O)Nc3cccc([N+](=O)[O-])c3)n2)cc1	39%	18%		
CC(C)(C)c1ccc(-c2noc(C(=O)NNC(=S)Nc3ccc(C(F)(F)F)cc3)n2)cc1	89%	70%	325 µM	109 µM

Further lines, results first:

inhibition [1]	inhibition [2]	IC50 [3]	IC50 [4]	Compound
29%	-2%			CC(C)(C)c1ccc(-c2noc(C(=O)NNC(=S)Nc3ccccc3)n2)cc1
35%	10%			O=C(NNC(=S)Nc1ccc(F)cc1)c1nc(-c2cccc3ccccc23)no1
56%	57%	13 µM	113 µM	O=C(NNC(=S)Nc1cccc(C(F)(F)F)c1)c1nc(-c2cccc3ccccc23)no1
22%				O=C(NNC(=S)Nc1ccc(F)cc1)c1nc(-c2ccccc2)no1
8%	29%			O=C(NNC(=S)Nc1ccc(C(F)(F)F)cc1)c1nc(-c2ccccc2)no1
0%	17%			CC(C)(C)c1ccc(-c2noc(CCCC(=O)Nc3cccc(C(F)(F)F)c3)n2)cc1
51%	12%		257 µM	O=C(NNC(=O)c1nc(-c2cccc3ccccc23)no1)Nc1cccc(C(F)(F)F)c1
38%	14%			CC(C)(C)c1ccc(-c2noc(C(=O)NNC(=O)Nc3ccccc3)n2)cc1
5%	0%			O=C(CCCc1nc(-c2ccccc2)no1)Nc1ccccc1
17%	28%			O=C(CNC(=O)c1nc(-c2ccccc2)no1)Nc1ccccc1
